How the values were obtained:
[1] = target: cGMP-dependent protein kinase 1 (Homo sapiens) (UniProt Q13976); assay: Inhibition of PRKG1 (unknown origin) at 1 uM relative to control
[2] = target: Epidermal growth factor receptor (Homo sapiens, UniProt P00533, L858R); assay: Inhibition of human recombinant cytoplasmic GST-tagged EGFR L858R mutant expressed in baculovirus using TK-substrate-biotin preincubated for 15 mins followed by substrate addition measured after 60 mins by FRET-based Z'-Lyte assay
NCI-H1975 [3] = assay: In vivo anti tumor activity against human NCI-H1975 cells xenografted in nude C.B-17 SCID mouse model assessed as relative tumor volume at 20 mg/kg, ig for 18 days measured twice a week relative to control; format: functional
How it was run: (§1)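 C.B-17 SCID mice received s.c. inoculation of 5 × 10^6 H1975 cells. At 100-150 mm3 they were randomized (n = 9 per group) and dosed intragastrically once daily for 18 days, with PBS as the control. Tumors were measured by caliper twice weekly, with V = length × width²/2. RTV = V/V0, and T/C% = treated mean RTV / control mean RTV × 100.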

Mus musculus = assay: Toxicity in nude C.B-17 SCID mouse model xenografted with human NCI-H1975 cells assessed as loss of body weight at 5 to 20 mg/kg, ig for 18 days; format: organism-based; settings: in vivo, po, 432 h
How it was run: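 H1975 xenografts were set up by subcutaneous inoculation of 5 × 10^6 cells into C.B-17 SCID mice. At a mean tumor volume of 100-150 mm3, mice were randomized into groups of n = 9. They were dosed intragastrically once daily for 18 days at 5, 10 or 20 mg/kg, given as 0.1 mL/10 g body weight. The control group received PBS, and tumors were caliper-measured twice weekly.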

[4] = target: Protein-tyrosine kinase 6 (Homo sapiens) (UniProt Q13882); assay: Inhibition of PTK6 (unknown origin) at 1 uM relative to control
[5] = Clearance in Sprague-Dawley rat at 1 mg/kg, iv after 24 hrs by LC-MS/MS analysis; format: ADME, organism-based; settings: in vivo
How it was run: (§2)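 Male Sprague-Dawley rats (200-240 g) received 1 mg/kg by tail-vein injection in 2% DMSO, 20% PEG400 and 78% buffered saline, or 10 mg/kg by oral gavage in 0.5% methylcellulose. Orbital sinus blood was drawn into heparinized tubes at 2, 5, 15 and 30 min and at 1, 2, 4, 8, 12 and 24 h, then centrifuged. Plasma was measured by LC/MS/MS in SRM mode, with non-compartmental analysis.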

[6] = target: Calcium/calmodulin-dependent protein kinase type II subunit beta (Homo sapiens) (UniProt Q13554); assay: Inhibition of CAMK2B (unknown origin) at 1 uM relative to control
[7] = target: AMP-activated protein kinase (AMPK) alpha-1/beta-1/gamma-1 (Homo sapiens) (UniProt P54619+Q9Y478+Q13131); assay: Inhibition of AMPK A1/B1/G1 (unknown origin) at 1 uM relative to control; format: protein-complex assay
NCI-H1975 [8] = assay: In vivo anti tumor activity against human NCI-H1975 cells xenografted in nude C.B-17 SCID mouse model assessed as relative tumor volume at 5 mg/kg, ig for 18 days measured twice a week relative to control; format: functional; how it was run: as §1
Homo sapiens = organism: Homo sapiens; assay: Inhibition of 746 to 750 truncated EGFR (unknown origin) at 1 uM relative to control
[9] = Half life in rat liver microsomes; format: ADME, microsome
[10] = Intrinsic clearance in dog liver microsomes; format: ADME, Canis lupus familiaris, microsome; settings: read-out: CLH
NCI-H1975 [11] = assay: In vivo anti tumor activity against human NCI-H1975 cells xenografted in nude C.B-17 SCID mouse model assessed as tumor growth inhibition at 5 mg/kg, ig for 18 days measured twice a week relative to control; format: functional; settings: NCI-H1975, po, 432 h, read-out: TGI
How it was run: (§3)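 H1975 s.c. xenografts (5 × 10^6 cells) were grown in C.B-17 SCID mice and randomized at 100-150 mm3 (n = 9). Mice were dosed intragastrically once daily for 18 days against a PBS control. TGI% = (TWcontrol − TWtreatment)/TWcontrol × 100, where TW is the mean tumor weight on day 18.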

[12] = target: Activated CDC42 kinase 1 (Homo sapiens) (UniProt Q07912); assay: Inhibition of TNK2 (unknown origin) at 1 uM relative to control
NCI-H1975 [13] = assay: In vivo anti tumor activity against human NCI-H1975 cells xenografted in nude C.B-17 SCID mouse model assessed as tumor growth inhibition at 10 mg/kg, ig for 18 days measured twice a week relative to control; format: functional; settings: NCI-H1975, po, 432 h, read-out: TGI; how it was run: as §3
[14] = target: Insulin receptor (Homo sapiens) (UniProt P06213); assay: Inhibition of INSR (unknown origin) at 1 uM relative to control
[15] = target: BDNF/NT-3 growth factors receptor (Homo sapiens) (UniProt Q16620); assay: Inhibition of NTRK2 (unknown origin) at 1 uM relative to control
[16] = Tmax in Sprague-Dawley rat at 10 mg/kg, po administered via gavage by LC-MS/MS analysis; format: ADME, organism-based; settings: in vivo; how it was run: as §2
[17] = Half life in Sprague-Dawley rat at 10 mg/kg, po administered via gavage by LC-MS/MS analysis; format: ADME, organism-based; settings: in vivo
How it was run: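 Male Sprague-Dawley rats (200-240 g) were dosed either by tail vein at 1 mg/kg in 2% DMSO/20% PEG400/78% buffered saline or by oral gavage at 10 mg/kg in 0.5% methylcellulose. Blood was drawn by orbital sinus puncture at 2 min to 24 h into heparin, and plasma was analysed by LC/MS/MS in SRM mode. Parameters came from non-compartmental analysis.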

[18] = target: Tyrosine-protein kinase Blk (Homo sapiens) (UniProt P51451); assay: Inhibition of BLK (unknown origin) at 1 uM relative to control
[19] = target: Tyrosine-protein kinase JAK3 (Homo sapiens) (UniProt P52333); assay: Inhibition of JAK3 (unknown origin) at 1 uM relative to control
[20] = target: Tyrosine-protein kinase ABL1 (Homo sapiens) (UniProt P00519); assay: Inhibition of ABL1 (unknown origin) at 1 uM relative to control
[21] = target: Insulin-like growth factor 1 receptor (Homo sapiens) (UniProt P08069); assay: Inhibition of IGF1R (unknown origin) at 1 uM relative to control
[22] = target: Casein kinase I isoform alpha (Homo sapiens) (UniProt P48729); assay: Inhibition of CSNK1A1 (unknown origin) at 1 uM relative to control
[23] = target: Inhibitor of nuclear factor kappa-B kinase subunit beta (Homo sapiens) (UniProt O14920); assay: Inhibition of IKBKB (unknown origin) at 1 uM relative to control
[24] = target: Voltage-gated inwardly rectifying potassium channel KCNH2 (Homo sapiens, UniProt Q12809); assay: Inhibition of human ERG expressed in HEK293 cells by lonWorks Quattro analysis; format: cell-based
[25] = target: Testis-specific serine/threonine-protein kinase 1 (Homo sapiens) (UniProt Q9BXA7); assay: Inhibition of STK22D (unknown origin) at 1 uM relative to control
[26] = target: Receptor-type tyrosine-protein kinase FLT3 (Homo sapiens) (UniProt P36888); assay: Inhibition of FLT3 (unknown origin) at 1 uM relative to control

Tyrosine-protein kinase Blk (Homo sapiens), sequence (P51451 2-505 limits assumed): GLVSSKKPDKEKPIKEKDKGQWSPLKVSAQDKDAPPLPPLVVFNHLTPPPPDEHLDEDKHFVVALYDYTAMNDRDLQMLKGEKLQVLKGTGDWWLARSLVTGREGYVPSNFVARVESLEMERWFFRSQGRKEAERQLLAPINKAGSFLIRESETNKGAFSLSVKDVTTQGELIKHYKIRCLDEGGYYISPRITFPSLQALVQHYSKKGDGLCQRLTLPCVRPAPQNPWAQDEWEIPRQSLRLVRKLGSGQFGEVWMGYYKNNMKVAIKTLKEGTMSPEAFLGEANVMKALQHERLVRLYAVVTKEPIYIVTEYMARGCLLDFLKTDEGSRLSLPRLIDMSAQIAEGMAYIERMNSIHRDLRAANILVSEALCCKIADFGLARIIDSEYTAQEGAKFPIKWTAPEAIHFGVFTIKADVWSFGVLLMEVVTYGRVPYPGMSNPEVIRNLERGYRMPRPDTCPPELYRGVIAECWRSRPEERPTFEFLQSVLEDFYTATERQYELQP
Insulin receptor (Homo sapiens), sequence (P06213 28-758 limits assumed): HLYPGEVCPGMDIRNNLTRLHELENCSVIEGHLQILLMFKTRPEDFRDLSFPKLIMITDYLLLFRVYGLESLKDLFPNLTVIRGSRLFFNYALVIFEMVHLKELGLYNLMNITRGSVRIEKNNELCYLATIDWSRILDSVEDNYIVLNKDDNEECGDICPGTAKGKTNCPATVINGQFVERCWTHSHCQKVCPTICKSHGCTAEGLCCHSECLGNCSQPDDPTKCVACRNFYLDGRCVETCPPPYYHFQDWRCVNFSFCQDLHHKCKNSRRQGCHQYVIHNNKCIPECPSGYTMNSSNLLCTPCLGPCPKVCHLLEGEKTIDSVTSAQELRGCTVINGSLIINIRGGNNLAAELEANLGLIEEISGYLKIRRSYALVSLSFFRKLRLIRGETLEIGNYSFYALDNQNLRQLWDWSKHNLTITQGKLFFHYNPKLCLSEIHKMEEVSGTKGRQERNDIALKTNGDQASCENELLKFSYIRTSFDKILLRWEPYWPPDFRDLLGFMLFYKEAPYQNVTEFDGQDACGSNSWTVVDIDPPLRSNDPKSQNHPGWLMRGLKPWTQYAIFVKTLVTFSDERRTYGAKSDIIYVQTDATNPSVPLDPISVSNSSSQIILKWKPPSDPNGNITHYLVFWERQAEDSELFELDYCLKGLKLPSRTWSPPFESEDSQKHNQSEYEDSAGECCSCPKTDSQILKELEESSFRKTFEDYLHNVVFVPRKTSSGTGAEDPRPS
Insulin receptor (Homo sapiens), sequence (P06213 763-1382 limits assumed): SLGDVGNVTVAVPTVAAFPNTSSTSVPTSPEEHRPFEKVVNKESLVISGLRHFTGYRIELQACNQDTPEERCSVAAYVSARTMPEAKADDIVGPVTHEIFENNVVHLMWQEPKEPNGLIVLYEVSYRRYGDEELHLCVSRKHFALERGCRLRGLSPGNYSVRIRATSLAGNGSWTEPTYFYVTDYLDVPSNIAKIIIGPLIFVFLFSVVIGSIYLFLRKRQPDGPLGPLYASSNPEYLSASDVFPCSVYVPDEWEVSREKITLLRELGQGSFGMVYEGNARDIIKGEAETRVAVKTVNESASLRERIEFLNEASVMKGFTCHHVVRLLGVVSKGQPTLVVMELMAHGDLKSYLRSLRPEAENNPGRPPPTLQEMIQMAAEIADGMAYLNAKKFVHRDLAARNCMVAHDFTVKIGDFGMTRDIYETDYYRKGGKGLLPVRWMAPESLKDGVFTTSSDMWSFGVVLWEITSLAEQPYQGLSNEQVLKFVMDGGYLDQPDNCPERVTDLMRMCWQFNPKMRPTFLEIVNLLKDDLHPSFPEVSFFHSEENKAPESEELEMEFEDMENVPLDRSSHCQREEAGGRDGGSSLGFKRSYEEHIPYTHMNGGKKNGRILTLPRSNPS
Casein kinase I isoform alpha (Homo sapiens), sequence (P48729 2-337 limits assumed): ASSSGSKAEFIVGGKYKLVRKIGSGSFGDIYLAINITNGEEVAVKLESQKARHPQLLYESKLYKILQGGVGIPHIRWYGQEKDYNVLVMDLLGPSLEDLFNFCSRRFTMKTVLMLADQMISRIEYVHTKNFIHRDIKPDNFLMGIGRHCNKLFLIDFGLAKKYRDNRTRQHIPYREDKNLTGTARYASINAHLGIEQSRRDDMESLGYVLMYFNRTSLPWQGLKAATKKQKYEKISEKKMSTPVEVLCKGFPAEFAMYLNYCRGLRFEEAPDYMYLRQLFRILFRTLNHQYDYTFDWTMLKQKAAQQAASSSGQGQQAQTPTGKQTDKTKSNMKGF
Testis-specific serine/threonine-protein kinase 1 (Homo sapiens), sequence (Q9BXA7 whole entry): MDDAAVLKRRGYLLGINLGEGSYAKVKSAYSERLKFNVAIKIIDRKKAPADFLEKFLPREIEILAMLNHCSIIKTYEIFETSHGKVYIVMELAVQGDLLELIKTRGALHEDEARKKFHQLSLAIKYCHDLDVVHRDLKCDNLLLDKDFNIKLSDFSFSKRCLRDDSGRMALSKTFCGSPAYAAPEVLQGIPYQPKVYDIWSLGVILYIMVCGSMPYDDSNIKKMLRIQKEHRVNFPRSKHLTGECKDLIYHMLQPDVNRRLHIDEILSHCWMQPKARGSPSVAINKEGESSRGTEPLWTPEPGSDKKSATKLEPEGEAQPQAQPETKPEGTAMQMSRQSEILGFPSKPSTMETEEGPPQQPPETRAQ
Insulin-like growth factor 1 receptor (Homo sapiens), sequence (P08069 31-736 limits assumed): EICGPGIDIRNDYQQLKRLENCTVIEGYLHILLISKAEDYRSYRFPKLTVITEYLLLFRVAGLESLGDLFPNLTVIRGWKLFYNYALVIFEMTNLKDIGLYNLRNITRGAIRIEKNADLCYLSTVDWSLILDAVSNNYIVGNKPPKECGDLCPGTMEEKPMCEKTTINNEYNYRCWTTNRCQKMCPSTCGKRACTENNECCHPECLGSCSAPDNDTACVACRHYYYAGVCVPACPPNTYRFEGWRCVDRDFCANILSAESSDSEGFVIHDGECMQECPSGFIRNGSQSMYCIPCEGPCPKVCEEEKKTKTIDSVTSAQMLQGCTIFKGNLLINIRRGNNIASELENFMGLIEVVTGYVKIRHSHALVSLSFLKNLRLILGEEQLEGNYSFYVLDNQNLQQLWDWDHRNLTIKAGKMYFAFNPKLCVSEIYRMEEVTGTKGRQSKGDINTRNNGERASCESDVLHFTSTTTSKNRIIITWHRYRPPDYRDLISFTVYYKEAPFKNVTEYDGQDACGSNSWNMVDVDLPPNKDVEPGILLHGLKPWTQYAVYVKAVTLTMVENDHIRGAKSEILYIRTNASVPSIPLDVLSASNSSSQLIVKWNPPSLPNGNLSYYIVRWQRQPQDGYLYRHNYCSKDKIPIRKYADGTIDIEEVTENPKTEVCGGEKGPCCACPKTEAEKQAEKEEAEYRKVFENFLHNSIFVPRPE
Insulin-like growth factor 1 receptor (Homo sapiens), sequence (P08069 741-1367 limits assumed): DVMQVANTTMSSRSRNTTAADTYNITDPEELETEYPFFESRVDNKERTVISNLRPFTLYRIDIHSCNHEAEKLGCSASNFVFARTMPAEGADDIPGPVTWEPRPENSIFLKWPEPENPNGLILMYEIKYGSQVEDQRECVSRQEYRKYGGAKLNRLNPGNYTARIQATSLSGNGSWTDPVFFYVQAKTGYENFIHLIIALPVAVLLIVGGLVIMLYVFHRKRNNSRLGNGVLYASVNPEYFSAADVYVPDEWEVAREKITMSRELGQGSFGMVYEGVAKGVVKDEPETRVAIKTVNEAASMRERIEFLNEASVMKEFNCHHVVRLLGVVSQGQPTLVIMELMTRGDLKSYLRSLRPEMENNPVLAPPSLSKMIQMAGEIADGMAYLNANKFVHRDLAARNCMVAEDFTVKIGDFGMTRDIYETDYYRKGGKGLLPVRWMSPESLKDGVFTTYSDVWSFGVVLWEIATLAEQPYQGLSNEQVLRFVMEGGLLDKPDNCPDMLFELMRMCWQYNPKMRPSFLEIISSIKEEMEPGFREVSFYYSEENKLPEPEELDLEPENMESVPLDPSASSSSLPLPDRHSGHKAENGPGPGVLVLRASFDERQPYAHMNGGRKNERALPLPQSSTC
Tyrosine-protein kinase JAK3 (Homo sapiens), sequence (P52333 whole entry): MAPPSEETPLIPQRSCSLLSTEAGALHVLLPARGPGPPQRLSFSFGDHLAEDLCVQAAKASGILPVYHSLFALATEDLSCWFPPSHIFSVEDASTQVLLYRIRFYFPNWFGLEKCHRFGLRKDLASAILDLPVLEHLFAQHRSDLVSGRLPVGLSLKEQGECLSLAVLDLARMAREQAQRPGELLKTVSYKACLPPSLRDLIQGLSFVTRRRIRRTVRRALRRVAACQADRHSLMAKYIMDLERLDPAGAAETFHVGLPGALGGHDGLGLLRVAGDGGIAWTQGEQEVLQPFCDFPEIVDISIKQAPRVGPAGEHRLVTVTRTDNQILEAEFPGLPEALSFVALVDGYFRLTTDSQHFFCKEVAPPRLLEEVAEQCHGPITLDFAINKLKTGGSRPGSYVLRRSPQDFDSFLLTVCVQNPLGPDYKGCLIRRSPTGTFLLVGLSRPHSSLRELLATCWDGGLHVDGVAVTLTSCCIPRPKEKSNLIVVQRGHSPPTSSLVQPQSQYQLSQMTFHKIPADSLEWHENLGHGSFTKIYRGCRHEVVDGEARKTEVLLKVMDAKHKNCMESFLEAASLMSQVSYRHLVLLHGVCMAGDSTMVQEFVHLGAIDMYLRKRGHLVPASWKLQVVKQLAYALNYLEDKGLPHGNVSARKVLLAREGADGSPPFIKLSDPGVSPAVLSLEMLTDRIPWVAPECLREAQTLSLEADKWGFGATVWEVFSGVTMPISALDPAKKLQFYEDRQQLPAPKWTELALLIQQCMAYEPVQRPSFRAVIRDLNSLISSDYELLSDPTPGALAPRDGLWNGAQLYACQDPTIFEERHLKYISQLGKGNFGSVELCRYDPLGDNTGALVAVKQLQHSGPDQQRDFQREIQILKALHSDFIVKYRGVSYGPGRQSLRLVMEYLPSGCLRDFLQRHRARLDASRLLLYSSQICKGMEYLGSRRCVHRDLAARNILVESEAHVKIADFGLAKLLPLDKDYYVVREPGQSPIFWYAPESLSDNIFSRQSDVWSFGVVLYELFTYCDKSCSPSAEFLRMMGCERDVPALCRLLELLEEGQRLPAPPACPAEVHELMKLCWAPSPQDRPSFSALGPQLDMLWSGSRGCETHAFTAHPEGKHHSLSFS

SMILES: C=CC(=O)Nc1cc(Nc2nccc(-c3cn4c5c(cccc35)CCC4)n2)c(OC)cc1N(C)CCN(C)C
- inhibition [1]: 5%
- IC50 [2]: 0.0053 to 0.006 µM
- T/C (NCI-H1975 [3]): 12.1%
- Activity (Mus musculus): Non-Toxic
- inhibition [4]: 83%
- clearance [5]: 86.2 mL/min/kg
- inhibition [6]: 14%
- inhibition [7]: 7%
- T/C (NCI-H1975 [8]): 56.4%
- inhibition (Homo sapiens): 110%
- half-life [9]: 0.77 h
- CLint scaled [10]: 63.4 mL/min/kg
- inhibition in vivo at 5 mg/kg (NCI-H1975 [11]): 46.8%
- inhibition [12]: 75%
- inhibition in vivo at 10 mg/kg (NCI-H1975 [13]): 83.5%
- inhibition [14]: 36%
- inhibition [15]: -1%
- Tmax [16]: 3.3 h
- half-life [17]: 4.1 h
- inhibition [18]: 85%
- inhibition [19]: 89%
- inhibition [20]: -2%
- inhibition [21]: 21%
- inhibition [22]: -4%
- inhibition [23]: 0%
- IC50 [24]: 8.46 µM
- inhibition [25]: 72%
- inhibition [26]: 56%
